The test system of data set [1] is Toxoplasma gondii. Nature of the data set: Antiparasitic activity against Toxoplasma gondii expressing beta-galactosidase infected in HFF assessed as parasite growth inhibition after 72 hrs. The data set is classed as functional, organism-based. Put shortly: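 β-gal-expressing parasites preincubated 30 min with compound dilutions in DMEM/10% FBS/gentamicin containing 0.2% DMSO, then inoculated at 500/well onto confluent HFF monolayers and cultured continuously; 72 h at 37 °C, 5% CO2. Lysed cells read with chlorophenol red-β-d-galactopyranoside at A570, normalized to untreated control; EC50 from variable-slope log(inhibitor)-response fit, three experiments (n = 4 replicates).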

Data set [2] has as its system HFF. Kind of data set: Cytotoxicity against HFF after 72 hrs. The data set is classed as cell-based. The conditions noted are these: human. Summed up:
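Confluent HFF monolayers given serial dilutions in complete DMEM with 0.2% DMSO for 72 h; viable cells by MTS colorimetric assay, normalized to untreated cells.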

For data set [3], the system named is Toxoplasma gondii. Kind of data set: Antiparasitic activity against Toxoplasma gondii expressing beta-galactosidase infected in HFF assessed as parasite growth inhibition treated for 2 hrs followed by washout measured after 48 hrs after 72 hrs relative to continuous culture in presence of drug for 48 hrs. Type of data set: functional. Summed up: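 β-gal-expressing T. gondii preincubated 30 min with compound dilutions in complete DMEM (10% FBS, gentamicin, 0.2% DMSO), 500 parasites/well onto confluent HFF; compound washed out after 2 h versus continuous exposure; 72 h at 37 °C, 5% CO2. Lysis, chlorophenol red-β-D-galactopyranoside, A570 normalized to untreated; variable-slope log(inhibitor)-response fit; three experiments, n = 4.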

Data set [4] deals with Actin (Toxoplasma gondii) (UniProt P53476). Kind of data set: Induction of Toxoplasma gondii N-terminally his-tagged recombinant actin polymerization after 1 hr. Put shortly: (§1)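 His-tagged TgACTI from baculovirus, Ni-NTA purified, cleared at 100000g; 5 μM actin in F-buffer (50 mM KCl, 2 mM MgCl2, 1 mM ATP) with compound plus Alexa 488 phalloidin 1.2 U/μL, 1 h; filaments imaged by fluorescence microscopy (63× oil); lengths averaged over three filaments per point.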
Actin (Toxoplasma gondii), sequence (P53476 whole entry): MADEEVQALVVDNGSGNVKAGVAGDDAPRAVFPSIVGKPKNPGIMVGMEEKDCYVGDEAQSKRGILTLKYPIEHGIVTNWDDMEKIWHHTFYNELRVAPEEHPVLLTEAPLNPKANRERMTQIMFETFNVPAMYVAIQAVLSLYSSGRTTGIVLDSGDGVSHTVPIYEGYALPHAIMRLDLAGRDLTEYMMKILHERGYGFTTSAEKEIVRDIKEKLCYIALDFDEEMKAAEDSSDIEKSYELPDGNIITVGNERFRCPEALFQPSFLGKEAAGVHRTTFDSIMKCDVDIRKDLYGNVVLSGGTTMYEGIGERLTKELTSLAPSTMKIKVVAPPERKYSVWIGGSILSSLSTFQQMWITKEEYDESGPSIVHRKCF

For data set [5] the target is unchanged. Nature of the data set: Induction of Toxoplasma gondii N-terminally his-tagged recombinant actin polymerization at 2 uM after 1 hr using phalloidin staining by fluorescence microscopic analysis. Summed up: as §1
For data set [6] the target is unchanged. Nature of the data set: Induction of Toxoplasma gondii N-terminally his-tagged recombinant actin polymerization at 0.25 uM after 1 hr using phalloidin staining by fluorescence microscopic analysis. Put shortly: as §1

The structures appear in SMILES notation. Calls of active or inactive are those of the source. The rule behind the calls is not given here.

Broadly, the EC50 is the concentration that produces a half-maximal response.

As for `CO[C@@H]1C(=O)O[C@H](C)[C@H](C)/C=C(\C)C[C@H](C)C(=O)N[C@@H](C)C(=O)N(C)[C@H](Cc2c[nH]c3ccccc23)C(=O)N[C@H]1c1ccc(CCO)cc1`, the half-maximal effective concentration (EC50) in data set [1] stood at 600 nM. As to `C/C1=C\[C@@H](C)[C@@H](C)OC(=O)C[C@H](c2ccc(O)cc2)NC(=O)[C@@H](Cc2c[nH]c3ccccc23)N(C)C(=O)[C@H](C)NC(=O)[C@@H](C)C1`, in data set [2], the Activity entry is on record as “Toxic”. Moreover, the half-maximal effective concentration (EC50) in data set [1] was 480 nM.

For `CO[C@@H]1C(=O)O[C@H](C)[C@H](C)/C=C(\C)C[C@H](C)C(=O)N[C@@H](C)C(=O)N(C)[C@H](Cc2c[nH]c3ccccc23)C(=O)N[C@H]1c1ccc(F)cc1`, the half-maximal effective concentration (EC50) in data set [1] worked out at 320 nM. For the compound `C/C1=C\[C@H](C)C[C@H](C)OC(=O)C[C@H](c2ccc(O)cc2)NC(=O)[C@@H](Cc2c(Br)[nH]c3ccccc23)N(C)C(=O)[C@H](C)NC(=O)[C@@H](C)C1` [JASPAMIDE], the “fold change (FC)” value in data set [3] is listed as 1.5. In addition, the outcome in data set [4] was Active. Moreover, in data set [2], the Activity entry was “Toxic”. Besides, the EC50 in data set [1] stood at 340 nM. Regarding `CO[C@@H]1C(=O)O[C@H](C)[C@H](C)/C=C(\C)C[C@H](C)C(=O)N[C@@H](C)C(=O)N(C)[C@H](Cc2c[nH]c3ccccc23)C(=O)N[C@H]1c1ccc(C(N)=O)cc1`, in data set [1], the concentration giving a half-maximal response (EC50) was ≥ 45000 nM. On the same count and under the same terms, as for `CO[C@@H]1C(=O)O[C@H](C)[C@H](C)/C=C(\C)C[C@H](C)C(=O)N[C@@H](C)C(=O)N(C)[C@H](Cc2c[nH]c3ccccc23)C(=O)N[C@H]1c1ccc(CO)cc1`, the figure is 740 nM.

Consider `CO[C@@H]1C(=O)O[C@H](C)[C@H](C)/C=C(\C)C[C@H](C)C(=O)N[C@@H](C)C(=O)N(C)[C@H](Cc2c[nH]c3ccccc23)C(=O)N[C@H]1c1ccc(C)cc1`, for which the half-maximal effective concentration (EC50) in data set [1] was determined as 530 nM. As to `CO[C@@H]1C(=O)O[C@H](C)[C@H](C)/C=C(\C)C[C@H](C)C(=O)N[C@@H](C)C(=O)N(C)[C@H](Cc2c[nH]c3ccccc23)C(=O)N[C@H]1c1ccc([N+](=O)[O-])cc1`, in data set [1], the EC50 came out at 610 nM.

For `CO[C@@H]1C(=O)O[C@H](C)[C@H](C)/C=C(\C)C[C@H](C)C(=O)N[C@@H](C)C(=O)N(C)[C@H](Cc2c(Cl)[nH]c3ccccc23)C(=O)N[C@H]1c1ccc(O)cc1`, the Activity result in data set [2] is reported as “Toxic”. Further, the EC50 in data set [1] came out at 220 nM. Consider `CO[C@@H]1C(=O)O[C@H](C)[C@H](C)/C=C(\C)C[C@H](C)C(=O)N[C@@H](C)C(=O)N(C)[C@H](Cc2c[nH]c3ccccc23)C(=O)N[C@H]1c1ccccc1`, for which, in data set [3], the “fold change (FC)” value is recorded as 1.5. In addition, the result in data set [5] and in data set [6] was Active. Moreover, the Activity result in data set [4] is “Dose-dependent effect”. Besides, in data set [1], the EC50 stood at 510 nM. In the case of `CO[C@@H]1C(=O)O[C@H](C)[C@H](C)/C=C(\C)C[C@H](C)C(=O)N[C@@H](C)C(=O)N(C)[C@H](Cc2c[nH]c3ccccc23)C(=O)N[C@H]1c1ccc(C#N)cc1`, in data set [1], the concentration giving a half-maximal response (EC50) is 380 nM. For the compound `CO[C@@H]1C(=O)O[C@H](C)[C@H](C)/C=C(\C)C[C@H](C)C(=O)N[C@@H](C)C(=O)N(C)[C@H](Cc2c[nH]c3ccccc23)C(=O)N[C@H]1c1ccc(N)cc1`, the half-maximal effective concentration (EC50) in data set [1] came out at 660 nM. For `CO[C@@H]1C(=O)O[C@H](C)[C@H](C)/C=C(\C)C[C@H](C)C(=O)N[C@@H](C)C(=O)N(C)[C@H](Cc2c[nH]c3ccccc23)C(=O)N[C@H]1c1ccc(-c2ccccc2)cc1`, the EC50 in data set [1] is 1340 nM. `CO[C@@H]1C(=O)O[C@H](C)[C@H](C)/C=C(\C)C[C@H](C)C(=O)N[C@@H](C)C(=O)N(C)[C@H](Cc2c[nH]c3ccccc23)C(=O)N[C@H]1c1ccc(O)cc1`: the outcome in data set [5] and in data set [6] was Active. In addition, the results for the Activity entry in data set [4] and in data set [2] were “Dose-dependent effect” and “Toxic”, respectively. The concentration for a half-maximal effect (EC50) in data set [1] worked out at 560 nM. As to `COc1ccc([C@@H]2NC(=O)[C@@H](Cc3c[nH]c4ccccc34)N(C)C(=O)[C@H](C)NC(=O)[C@@H](C)C/C(C)=C/[C@@H](C)[C@@H](C)OC(=O)[C@H]2OC)cc1`, in data set [1], the 50% effective concentration (EC50) was found to be 690 nM.

These data come from ChEMBL document CHEMBL2424601, “Synthetic chondramide A analogues stabilize filamentous actin and block invasion by Toxoplasma gondii” (J Nat Prod, 2013).
